In ChEMBL document CHEMBL1268915, “Optimization of a series of dipeptides with a P3 threonine residue as non-covalent inhibitors of the chymotrypsin-like activity of the human 20S proteasome” (Bioorg Med Chem Lett, 2010):
The source made the active and inactive calls. No cut-off for these calls is given here. Residues, ends and D or L forms follow the SMILES beside them. *: point of attachment. NHBn = c1ccc(CN*)cc1; Bn = c1ccc(C*)cc1

System: not listed separately
Assay: (§1) Inhibition of TNF-alpha-induced NF-kappaB activation in human HEK293 cells after 3 hrs by luciferase reporter gene assay
Assay type: cell-based
Conditions: HEK293, 3 h
Summary of the method: (§2)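 NF-κB-luciferase reporter in HEK293 cells (10,000 per well). Cells were pre-incubated with compound for 1 h, then stimulated with 10 ng/ml TNF-α for 3 h with compound still present. IC50 and percentage inhibition were reported as means of at least three independent experiments.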

Compound	IC50 [nM]
Cc1ccsc1CNC(=O)[C@H](CCc1ccccc1)NC(=O)[C@@H](NC(=O)c1ccc(OCc2ccccc2)cc1)[C@@H](C)O	28
Cc1ccccc1CCC(=O)N[C@H](C(=O)N[C@@H](CCc1ccccc1)C(=O)NCc1ccccc1Cl)[C@@H](C)O	330

System: HEK293
Assay: as §1
Assay type: cell-based
Design: concentration or dose not given beside the values
Conditions: dose or concentration not given here
Summary of the method: as §2

Compound	inhibition [%]
Cc1ccsc1CNC(=O)[C@H](CCc1ccccc1)NC(=O)[C@@H](NC(=O)c1ccc(OCc2ccccc2)cc1)[C@@H](C)O	81
Cc1ccccc1CCC(=O)N[C@H](C(=O)N[C@@H](CCc1ccccc1)C(=O)NCc1ccccc1Cl)[C@@H](C)O	71

System: not listed separately
Assay: Cytotoxicity against human Calu6 cells assessed as cellular ATP level after 72 hrs by luminescence-based ATPlite assay
Assay type: cell-based, Calu-6
Conditions: read-out: LC50
Summary of the method: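 Calu6 cells, 2000 per well, incubated with compound for 72 h. Viability read as cellular ATP by luminescence (ATPlite). Values are means of at least three independent experiments.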

Compound	CC50 at 72 h [nM]
Cc1ccsc1CNC(=O)[C@H](CCc1ccccc1)NC(=O)[C@@H](NC(=O)c1ccc(OCc2ccccc2)cc1)[C@@H](C)O	110
Cc1ccccc1CCC(=O)N[C@H](C(=O)N[C@@H](CCc1ccccc1)C(=O)NCc1ccccc1Cl)[C@@H](C)O	2700

System: not listed separately
Assay: Inhibition of chymotrypsin-like activity of human 20s proteasome beta-1 subunit in human erythrocyte assessed as hydrolysis of Ac-WLA-AMC fluorogenic substrate
Conditions: not given

Compound	IC50 [nM]
Cc1ccsc1CNC(=O)[C@H](CCc1ccccc1)NC(=O)[C@@H](NC(=O)c1ccc(OCc2ccccc2)cc1)[C@@H](C)O	> 20000
C[C@H](NC(=O)[C@@H](N)Cc1ccc(OCc2ccccc2)cc1)C(=O)N[C@@H](Cc1c[nH]c2ccccc12)C(=O)NCc1ccccc1 (H-Tyr(Bn)-Ala-Trp-NHBn)	> 20000
Cc1ccccc1CCC(=O)N[C@H](C(=O)N[C@@H](CCc1ccccc1)C(=O)NCc1ccccc1Cl)[C@@H](C)O	> 20000

System: not listed separately
Assay: Inhibition of chymotrypsin-like activity of human 20s proteasome beta2 subunit in human erythrocyte assessed as hydrolysis of Ac-WLA-AMC fluorogenic substrate
Conditions: not given

Compound	IC50 [nM]
Cc1ccsc1CNC(=O)[C@H](CCc1ccccc1)NC(=O)[C@@H](NC(=O)c1ccc(OCc2ccccc2)cc1)[C@@H](C)O	> 20000
C[C@H](NC(=O)[C@@H](N)Cc1ccc(OCc2ccccc2)cc1)C(=O)N[C@@H](Cc1c[nH]c2ccccc12)C(=O)NCc1ccccc1 (H-Tyr(Bn)-Ala-Trp-NHBn)	> 20000
Cc1ccccc1CCC(=O)N[C@H](C(=O)N[C@@H](CCc1ccccc1)C(=O)NCc1ccccc1Cl)[C@@H](C)O	> 20000

Target: Cathepsin B (Homo sapiens) (UniProt P07858)
Assay: Inhibition of human cathepsin B at 100uM
Conditions: not given

Compound	inhibition
Cc1ccsc1CNC(=O)[C@H](CCc1ccccc1)NC(=O)[C@@H](NC(=O)c1ccc(OCc2ccccc2)cc1)[C@@H](C)O	Active
C[C@H](NC(=O)[C@@H](N)Cc1ccc(OCc2ccccc2)cc1)C(=O)N[C@@H](Cc1c[nH]c2ccccc12)C(=O)NCc1ccccc1 (H-Tyr(Bn)-Ala-Trp-NHBn)	Active
Cc1ccccc1CCC(=O)N[C@H](C(=O)N[C@@H](CCc1ccccc1)C(=O)NCc1ccccc1Cl)[C@@H](C)O	Active

Target: Procathepsin L (Homo sapiens) (UniProt P07711)
Sequence (P07711 114-333 limits assumed): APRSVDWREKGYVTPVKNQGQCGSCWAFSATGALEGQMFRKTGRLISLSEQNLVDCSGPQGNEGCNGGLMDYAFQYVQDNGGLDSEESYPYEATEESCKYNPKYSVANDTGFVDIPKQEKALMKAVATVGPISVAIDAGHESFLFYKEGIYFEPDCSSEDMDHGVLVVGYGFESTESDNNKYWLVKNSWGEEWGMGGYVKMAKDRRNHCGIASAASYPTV
Assay: Inhibition of human cathepsin L at 100uM
Conditions: not given

Compound	inhibition
Cc1ccsc1CNC(=O)[C@H](CCc1ccccc1)NC(=O)[C@@H](NC(=O)c1ccc(OCc2ccccc2)cc1)[C@@H](C)O	Active
C[C@H](NC(=O)[C@@H](N)Cc1ccc(OCc2ccccc2)cc1)C(=O)N[C@@H](Cc1c[nH]c2ccccc12)C(=O)NCc1ccccc1 (H-Tyr(Bn)-Ala-Trp-NHBn)	Active
Cc1ccccc1CCC(=O)N[C@H](C(=O)N[C@@H](CCc1ccccc1)C(=O)NCc1ccccc1Cl)[C@@H](C)O	Active

Target: T1, Coagulation factor XII (Homo sapiens) (UniProt P00748)
T1 sequence (whole entry): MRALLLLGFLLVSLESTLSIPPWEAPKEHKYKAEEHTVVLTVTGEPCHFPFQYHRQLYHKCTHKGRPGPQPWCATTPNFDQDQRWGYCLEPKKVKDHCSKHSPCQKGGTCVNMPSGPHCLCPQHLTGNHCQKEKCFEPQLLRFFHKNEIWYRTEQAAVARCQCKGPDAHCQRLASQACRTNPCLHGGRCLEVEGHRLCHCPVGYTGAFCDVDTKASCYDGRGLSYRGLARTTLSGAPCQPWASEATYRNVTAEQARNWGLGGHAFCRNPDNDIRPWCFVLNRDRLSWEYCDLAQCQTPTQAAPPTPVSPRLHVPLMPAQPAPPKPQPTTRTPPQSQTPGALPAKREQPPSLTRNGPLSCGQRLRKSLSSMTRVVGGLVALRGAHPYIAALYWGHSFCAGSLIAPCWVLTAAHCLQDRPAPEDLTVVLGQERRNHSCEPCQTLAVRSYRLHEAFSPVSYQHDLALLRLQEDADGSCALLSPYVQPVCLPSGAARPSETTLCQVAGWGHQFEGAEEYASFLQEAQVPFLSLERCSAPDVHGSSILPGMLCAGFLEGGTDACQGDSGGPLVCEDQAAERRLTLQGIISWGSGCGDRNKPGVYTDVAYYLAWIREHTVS
Assay: Inhibition of human coagulation factor beta 12a at 100 uM
Conditions: not given

Compound	inhibition
Cc1ccsc1CNC(=O)[C@H](CCc1ccccc1)NC(=O)[C@@H](NC(=O)c1ccc(OCc2ccccc2)cc1)[C@@H](C)O	Active
C[C@H](NC(=O)[C@@H](N)Cc1ccc(OCc2ccccc2)cc1)C(=O)N[C@@H](Cc1c[nH]c2ccccc12)C(=O)NCc1ccccc1 (H-Tyr(Bn)-Ala-Trp-NHBn)	Active
Cc1ccccc1CCC(=O)N[C@H](C(=O)N[C@@H](CCc1ccccc1)C(=O)NCc1ccccc1Cl)[C@@H](C)O	Active

Organism: Homo sapiens
Assay: Inhibition of human chymotrypsin at 100 uM
Conditions: not given

Compound	inhibition
Cc1ccsc1CNC(=O)[C@H](CCc1ccccc1)NC(=O)[C@@H](NC(=O)c1ccc(OCc2ccccc2)cc1)[C@@H](C)O	Active
C[C@H](NC(=O)[C@@H](N)Cc1ccc(OCc2ccccc2)cc1)C(=O)N[C@@H](Cc1c[nH]c2ccccc12)C(=O)NCc1ccccc1 (H-Tyr(Bn)-Ala-Trp-NHBn)	Active
Cc1ccccc1CCC(=O)N[C@H](C(=O)N[C@@H](CCc1ccccc1)C(=O)NCc1ccccc1Cl)[C@@H](C)O	Active

Organism: Homo sapiens
Assay: Inhibition of human elastase at 100 uM
Conditions: not given

Compound	inhibition
Cc1ccsc1CNC(=O)[C@H](CCc1ccccc1)NC(=O)[C@@H](NC(=O)c1ccc(OCc2ccccc2)cc1)[C@@H](C)O	Active
C[C@H](NC(=O)[C@@H](N)Cc1ccc(OCc2ccccc2)cc1)C(=O)N[C@@H](Cc1c[nH]c2ccccc12)C(=O)NCc1ccccc1 (H-Tyr(Bn)-Ala-Trp-NHBn)	Active
Cc1ccccc1CCC(=O)N[C@H](C(=O)N[C@@H](CCc1ccccc1)C(=O)NCc1ccccc1Cl)[C@@H](C)O	Active

Target: Plasminogen (Homo sapiens) (UniProt P00747)
Sequence (P00747 97-580 limits assumed): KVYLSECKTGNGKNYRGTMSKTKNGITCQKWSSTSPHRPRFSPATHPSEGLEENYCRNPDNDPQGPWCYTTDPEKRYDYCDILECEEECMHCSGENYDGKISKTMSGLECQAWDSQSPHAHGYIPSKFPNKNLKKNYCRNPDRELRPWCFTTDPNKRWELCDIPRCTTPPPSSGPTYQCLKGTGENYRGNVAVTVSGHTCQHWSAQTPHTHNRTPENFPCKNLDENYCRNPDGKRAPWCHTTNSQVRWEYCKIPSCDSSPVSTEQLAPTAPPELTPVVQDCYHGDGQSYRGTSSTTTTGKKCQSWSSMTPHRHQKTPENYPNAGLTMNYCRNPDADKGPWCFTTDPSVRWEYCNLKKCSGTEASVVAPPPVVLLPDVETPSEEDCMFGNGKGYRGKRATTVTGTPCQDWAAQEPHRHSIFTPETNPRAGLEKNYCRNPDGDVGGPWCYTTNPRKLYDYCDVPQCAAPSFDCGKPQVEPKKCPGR
Sequence (P00747 581-810 limits assumed): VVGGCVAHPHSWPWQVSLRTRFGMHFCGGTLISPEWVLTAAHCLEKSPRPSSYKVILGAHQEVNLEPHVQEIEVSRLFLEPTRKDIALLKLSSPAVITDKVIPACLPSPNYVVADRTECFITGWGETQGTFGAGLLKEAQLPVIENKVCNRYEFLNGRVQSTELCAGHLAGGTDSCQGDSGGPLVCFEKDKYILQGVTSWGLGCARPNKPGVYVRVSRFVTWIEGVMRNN
Assay: Inhibition of human plasmin at 100 uM
Conditions: not given

Compound	inhibition
Cc1ccsc1CNC(=O)[C@H](CCc1ccccc1)NC(=O)[C@@H](NC(=O)c1ccc(OCc2ccccc2)cc1)[C@@H](C)O	Active
C[C@H](NC(=O)[C@@H](N)Cc1ccc(OCc2ccccc2)cc1)C(=O)N[C@@H](Cc1c[nH]c2ccccc12)C(=O)NCc1ccccc1 (H-Tyr(Bn)-Ala-Trp-NHBn)	Active
Cc1ccccc1CCC(=O)N[C@H](C(=O)N[C@@H](CCc1ccccc1)C(=O)NCc1ccccc1Cl)[C@@H](C)O	Active

Target: Prothrombin (Homo sapiens) (UniProt P00734)
Assay: Inhibition of human thrombin at 100 uM
Conditions: not given

Compound	inhibition
Cc1ccsc1CNC(=O)[C@H](CCc1ccccc1)NC(=O)[C@@H](NC(=O)c1ccc(OCc2ccccc2)cc1)[C@@H](C)O	Active
C[C@H](NC(=O)[C@@H](N)Cc1ccc(OCc2ccccc2)cc1)C(=O)N[C@@H](Cc1c[nH]c2ccccc12)C(=O)NCc1ccccc1 (H-Tyr(Bn)-Ala-Trp-NHBn)	Active
Cc1ccccc1CCC(=O)N[C@H](C(=O)N[C@@H](CCc1ccccc1)C(=O)NCc1ccccc1Cl)[C@@H](C)O	Active

Target: Tissue-type plasminogen activator (Homo sapiens) (UniProt P00750)
Sequence (P00750 36-562 limits assumed): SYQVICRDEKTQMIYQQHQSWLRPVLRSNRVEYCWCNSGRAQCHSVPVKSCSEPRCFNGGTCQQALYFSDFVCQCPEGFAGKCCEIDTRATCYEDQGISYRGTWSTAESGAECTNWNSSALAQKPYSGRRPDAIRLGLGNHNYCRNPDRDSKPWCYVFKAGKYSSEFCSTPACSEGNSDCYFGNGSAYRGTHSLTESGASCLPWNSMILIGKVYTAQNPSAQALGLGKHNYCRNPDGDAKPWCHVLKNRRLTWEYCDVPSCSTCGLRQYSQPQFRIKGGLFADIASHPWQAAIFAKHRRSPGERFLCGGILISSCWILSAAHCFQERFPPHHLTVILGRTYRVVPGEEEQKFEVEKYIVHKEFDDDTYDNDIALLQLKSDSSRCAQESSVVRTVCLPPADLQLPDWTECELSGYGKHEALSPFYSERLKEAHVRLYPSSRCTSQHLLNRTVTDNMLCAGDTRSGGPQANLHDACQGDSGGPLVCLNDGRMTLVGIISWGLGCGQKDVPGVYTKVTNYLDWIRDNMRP
Assay: Inhibition of tissue plasminogen activator at 100 uM
Conditions: not given

Compound	inhibition
Cc1ccsc1CNC(=O)[C@H](CCc1ccccc1)NC(=O)[C@@H](NC(=O)c1ccc(OCc2ccccc2)cc1)[C@@H](C)O	Active
C[C@H](NC(=O)[C@@H](N)Cc1ccc(OCc2ccccc2)cc1)C(=O)N[C@@H](Cc1c[nH]c2ccccc12)C(=O)NCc1ccccc1 (H-Tyr(Bn)-Ala-Trp-NHBn)	Active
Cc1ccccc1CCC(=O)N[C@H](C(=O)N[C@@H](CCc1ccccc1)C(=O)NCc1ccccc1Cl)[C@@H](C)O	Active

Target: Trypsin (Homo sapiens) (UniProt P07477+P07478+P35030)
Assay: Inhibition of human trypsin at 100 uM
Assay type: protein assay
Conditions: not given

Compound	inhibition
Cc1ccsc1CNC(=O)[C@H](CCc1ccccc1)NC(=O)[C@@H](NC(=O)c1ccc(OCc2ccccc2)cc1)[C@@H](C)O	Active
C[C@H](NC(=O)[C@@H](N)Cc1ccc(OCc2ccccc2)cc1)C(=O)N[C@@H](Cc1c[nH]c2ccccc12)C(=O)NCc1ccccc1 (H-Tyr(Bn)-Ala-Trp-NHBn)	Active
Cc1ccccc1CCC(=O)N[C@H](C(=O)N[C@@H](CCc1ccccc1)C(=O)NCc1ccccc1Cl)[C@@H](C)O	Active

Target: T2, Calpain-1 catalytic subunit (Homo sapiens) (UniProt P07384)
T2 sequence (whole entry): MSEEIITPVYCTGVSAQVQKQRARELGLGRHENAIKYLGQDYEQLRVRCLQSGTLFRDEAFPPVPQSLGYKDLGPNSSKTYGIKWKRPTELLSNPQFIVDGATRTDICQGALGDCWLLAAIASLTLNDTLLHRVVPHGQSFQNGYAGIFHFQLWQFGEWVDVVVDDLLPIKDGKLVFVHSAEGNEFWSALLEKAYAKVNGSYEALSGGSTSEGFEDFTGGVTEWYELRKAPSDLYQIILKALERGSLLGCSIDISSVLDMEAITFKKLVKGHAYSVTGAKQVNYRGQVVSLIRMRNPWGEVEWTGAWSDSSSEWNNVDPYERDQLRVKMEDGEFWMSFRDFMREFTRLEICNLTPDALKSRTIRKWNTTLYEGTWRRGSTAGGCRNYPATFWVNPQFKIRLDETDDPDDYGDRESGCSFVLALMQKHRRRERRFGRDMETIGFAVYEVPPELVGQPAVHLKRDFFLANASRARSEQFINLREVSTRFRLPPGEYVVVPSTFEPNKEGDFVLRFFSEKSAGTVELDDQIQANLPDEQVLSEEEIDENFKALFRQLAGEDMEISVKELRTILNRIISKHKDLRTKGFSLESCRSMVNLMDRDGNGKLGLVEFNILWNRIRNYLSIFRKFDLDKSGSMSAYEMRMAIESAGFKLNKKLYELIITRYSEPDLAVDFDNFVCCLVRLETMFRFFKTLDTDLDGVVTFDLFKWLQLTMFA
Assay: Inhibition of human calpain 1 at 100 uM
Conditions: not given

Compound	inhibition
Cc1ccsc1CNC(=O)[C@H](CCc1ccccc1)NC(=O)[C@@H](NC(=O)c1ccc(OCc2ccccc2)cc1)[C@@H](C)O	Active
C[C@H](NC(=O)[C@@H](N)Cc1ccc(OCc2ccccc2)cc1)C(=O)N[C@@H](Cc1c[nH]c2ccccc12)C(=O)NCc1ccccc1 (H-Tyr(Bn)-Ala-Trp-NHBn)	Active
Cc1ccccc1CCC(=O)N[C@H](C(=O)N[C@@H](CCc1ccccc1)C(=O)NCc1ccccc1Cl)[C@@H](C)O	Active
